# Measured values published in PMC3567257 (Biochemistry, 2012).
# Changes are numbered by the printed parent chain. Structures can show the parent of a compound that is named as a salt. Where two headings read alike, the source gives them in different places.
# Key:
# JARID1A PHD3 [1] = molecular target: T1, JARID1A PHD3 (Homo sapiens, UniProt P29375); assay: HaloTag assay for histone peptide binding; conditions: for effect on JARID1A PHD3 binding to H3K4me3 peptide in HaloTag assay: compound 0–200 μM
# T1 sequence (P29375 1601-1660): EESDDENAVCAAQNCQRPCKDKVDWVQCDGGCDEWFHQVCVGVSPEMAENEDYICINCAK
# Procedure, shortened: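 (HQ)5-HaloTag-JARID1A PHD3 (40 μM as added) is captured on HaloTag-ligand plates for 2 h with shaking, then washed with HBST. […] Detection uses streptavidin-HRP (1:2,000, 20 min), six washes and chemiluminescence. Diluent is StabilCoat with 0.5 mM TCEP, at ambient temperature. IC50 is fitted from relative binding versus log[inhibitor].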
# AIRE PHD1 [2] = molecular target: T2, AIRE PHD1 (Homo sapiens, UniProt O43918); assay: HaloTag assay counterscreen; assay type: binding; conditions: 0, 50, 100, 200 μM
# T2 sequence (O43918 293-354): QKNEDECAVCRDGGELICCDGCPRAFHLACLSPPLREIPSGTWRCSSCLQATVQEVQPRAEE
# BHC80 PHD [3] = molecular target: T3, BHC80 PHD (Homo sapiens, UniProt Q96BD5); assay: HaloTag assay counterscreen; assay type: binding; conditions: 0, 50, 100, 200 μM
# T3 sequence (Q96BD5 486-543): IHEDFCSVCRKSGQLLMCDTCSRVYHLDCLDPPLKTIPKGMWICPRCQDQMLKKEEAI
# RAG2 PHD [4] = molecular target: T4, RAG2 PHD (Mus musculus, UniProt P21784); assay: HaloTag assay counterscreen; assay type: binding; conditions: 0, 50, 100, 200 μM
# T4 sequence (P21784 414-487): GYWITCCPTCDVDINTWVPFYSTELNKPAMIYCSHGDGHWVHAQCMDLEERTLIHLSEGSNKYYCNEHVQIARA
# JMJD2A DTD [5] = molecular target: T5, JMJD2A DTD (Homo sapiens, UniProt O75164); assay: HaloTag assay counterscreen; assay type: binding; conditions: 0, 50, 100, 200 μM
# T5 sequence (O75164 895-1011): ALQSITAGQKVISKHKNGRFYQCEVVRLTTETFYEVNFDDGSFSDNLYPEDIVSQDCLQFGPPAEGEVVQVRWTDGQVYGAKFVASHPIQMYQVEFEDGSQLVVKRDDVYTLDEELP
# GST-JARID1A PHD3 = molecular target: T6, GST-JARID1A PHD3 (Homo sapiens, UniProt P29375); assay: Fluorescence polarization binding assay; conditions: for loss of polarization (loss of peptide binding): up to 200 μM
# T6 sequence (P29375 1601-1660): T1 sequence (P29375 1601-1660)
# JARID1A PHD3 [6] = molecular target: T1, JARID1A PHD3; assay: Zinc ejection study; assay type: biochemical; conditions: for zinc release from JARID1A PHD3 (PAR assay): increasing concentrations
# Procedure, shortened: (§1)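 His6-JARID1A PHD3 or (HQ)5-HaloTag reader-domain fusion at 5 μM was treated with increasing test compound concentrations in 10 mM PAR, 30 mM HEPES, 150 mM NaCl, pH 7.4, 5% v/v DMSO. Triplicates were shaken 10 min. A boiled DMSO-only sample served as the destabilization-induced zinc release reference. Zinc release was read as absorbance at 500 nm, with DMSO-only values subtracted.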
# [7] = molecular target: T7, wild-type (WT) JARID1A PHD3 (Homo sapiens, UniProt P29375); assay: Dose ratio; assay type: binding; conditions: di-N-desethylamiodarone 0, 20, 40, 80 μM; tegaserod maleate 0, 80, 160, 320 μM
# T7 sequence (P29375 1601-1660): T1 sequence (P29375 1601-1660)
# [8] = tested on: JARID1A PHD3 D1624 mutants; assay: Dose ratio; assay type: binding; conditions: di-N-desethylamiodarone 0, 20, 40, 80 μM; tegaserod maleate 0, 80, 160, 320 μM
# Procedure, shortened: (§2)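 Fluorescence polarization Schild analysis. Increasing GST-JARID1A PHD3 (wild type or mutant) is titrated against a fixed inhibitor concentration plus 3 nM H3(1–14)K4me3K14fluo probe. The EC50 is determined at each inhibitor level. The dose ratio is the fold change in EC50 with inhibitor relative to EC50 without inhibitor.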
# [9] = tested on: JARID1A PHD3 D1629 mutants; assay: Dose ratio; assay type: binding; conditions: di-N-desethylamiodarone 0, 20, 40, 80 μM; tegaserod maleate 0, 80, 160, 320 μM
# Procedure, shortened: as §2
# JARID1A PHD3 [10] = molecular target: T1, JARID1A PHD3; assay: Affinity pull down with TMR-labeled HaloTag-JARID1A PHD3; assay type: binding; conditions: for inhibition of JARID1A PHD3 in affinity pull down: compound 0–500 μM
# Procedure, shortened: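 Streptavidin-agarose beads are loaded with biotinylated histone peptide (about 300 pmol per 6.6 μL bed volume) in 1% BSA-HBST for 30 min. HaloTag-JARID1A PHD3 is prelabeled with TMR ligand (10 μM each, 15 min, dark) and used at 100 nM final with beads. Compound is 0–500 μM at 5% DMSO, 45 min ambient, dark. After three HBST washes, beads are boiled in SDS buffer, run on 12% SDS-PAGE and scanned for TAMRA fluorescence.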
# AIRE PHD1 [11] = molecular target: T2, AIRE PHD1; assay: Zinc ejection study; assay type: biochemical; conditions: compared with JARID1A PHD3
# Procedure, shortened: as §1
# BHC80 PHD [12] = molecular target: T3, BHC80 PHD; assay: Zinc ejection study; assay type: biochemical; conditions: compared with JARID1A PHD3
# Procedure, shortened: as §1
# [13] = molecular target: T8, JMJD2A double tudor domain (Homo sapiens, UniProt O75164); assay: Zinc ejection study; assay type: biochemical
# T8 sequence (O75164 895-1011): T5 sequence (O75164 895-1011)
# Procedure, shortened: as §1
# JMJD2A DTD [14] = molecular target: T5, JMJD2A DTD; assay: Fluorescence polarization counterscreen; assay type: binding
# Procedure, shortened: (§3)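 Test compound titrated into GST-reader fusion at its 90% fraction-bound concentration plus 3 nM fluorescein-labeled H3(1–14) probe. Protein: AIRE PHD1 4 μM and BHC80 PHD 60 μM (K4-unmodified probe); JMJD2A DTD 4 μM and RAG2 PHD 25 μM (K4me3 probe). Buffer was 30 mM HEPES, 150 mM NaCl, pH 7.4, 0.01% Triton X-100. Triplicates read by polarization. IC50 fitted from fraction bound versus log[inhibitor].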
# RAG2 PHD [15] = molecular target: T4, RAG2 PHD; assay: Fluorescence polarization counterscreen; assay type: binding; conditions: NM: Not measurable within solubility limit of compound
# Procedure, shortened: as §3
# AIRE PHD1 [16] = molecular target: T2, AIRE PHD1; assay: Fluorescence polarization counterscreen; assay type: binding; conditions: H3K4-unmodified probe; NM: Not measurable within solubility limit of compound
# Procedure, shortened: as §3
# BHC80 PHD [17] = molecular target: T3, BHC80 PHD; assay: Fluorescence polarization counterscreen; assay type: binding; conditions: H3K4-unmodified probe; NM: Not measurable within solubility limit of compound
# Procedure, shortened: as §3
# JARID1A PHD3 D1629A = molecular target: T9, JARID1A PHD3 D1629A (Homo sapiens, UniProt P29375, D1629A); assay type: binding; conditions: D1629 mutation, independent of substitution
# T9 sequence (P29375 1601-1660 D1629A): T1 sequence (P29375 1601-1660) with D29A
# JARID1A PHD3 D1629N = molecular target: T10, JARID1A PHD3 D1629N (Homo sapiens, UniProt P29375, D1629N); assay type: binding; conditions: D1629 mutation, independent of substitution
# T10 sequence (P29375 1601-1660 D1629N): T1 sequence (P29375 1601-1660) with D29N
compound,measurement,setting,value
"CCCCc1oc2ccccc2c1C(=O)c1cc(I)c(OCCN(CC)CC)c(I)c1 [Amiodarone, amiodarone HCl]",effect on JARID1A PHD3 binding to H3K4me3 peptide in HaloTag assay,JARID1A PHD3 [1],significantly reduced signal
same,"loss of peptide binding, AIRE PHD1, HaloTag assay",AIRE PHD1 [2],but not AIRE PHD1 or BHC80 PHD
same,"loss of peptide binding, BHC80 PHD, HaloTag assay",BHC80 PHD [3],but not AIRE PHD1 or BHC80 PHD
same,"loss of peptide binding, RAG2 PHD, HaloTag assay",RAG2 PHD [4],significantly affected
same,"loss of peptide binding, JMJD2A DTD, HaloTag assay",JMJD2A DTD [5],significantly affected
same,loss of polarization (loss of peptide binding),GST-JARID1A PHD3,did not cause a significant loss in polarization
same,zinc release from JARID1A PHD3 (PAR assay),JARID1A PHD3 [6],not causing zinc release
"CCCCc1oc2ccccc2c1C(=O)c1cc(I)c(OCCNCC)c(I)c1 [Desethylamiodarone, desethylamiodarone]",inhibition of JARID1A PHD3 in fluorescence polarization assay,GST-JARID1A PHD3; within the concentration range tested,Neither dimethyl-AMI analog nor desethyl-AMI significantly inhibited
"CCCCc1oc2ccccc2c1C(=O)c1cc(I)c(OCCN)c(I)c1 [Di-N-desethylamiodarone, di-N-desethylamiodarone]",shift of EC50 / dose ratio with increasing fixed inhibitor,[7],increase in EC50 values
same,shift of EC50 / dose ratio with increasing fixed inhibitor,[8],dose ratios were less pronounced than for WT JARID1A PHD3
same,shift of EC50 / dose ratio with increasing fixed inhibitor,[9],dose ratios that remained near one
"CSS(C)(=O)=O [MMTS, methyl methanethiosulfonate]",EC50,"JARID1A PHD3 [6]; read-out: concentration for half-maximal zinc loss (PAR assay), 5 μM His6-JARID1A PHD3",33 µM
CCc1oc2ccccc2c1C(=O)c1cc(Br)c(O)c(Br)c1 [benzbromarone],effect on JARID1A PHD3 binding to H3K4me3 peptide in HaloTag assay,JARID1A PHD3 [1],"but not benzbromarone, inhibited JARID1A PHD3"
"CCN(CC)C(=S)SSC(=S)N(CC)CC [disulfiram, tetraethylthiuram disulfide]",effect on JARID1A PHD3 binding to H3K4me3 peptide in HaloTag assay,JARID1A PHD3 [1],significantly reduced signal
same,"loss of peptide binding, AIRE PHD1, HaloTag assay",AIRE PHD1 [2],Significant (by p-value) loss of peptide binding
same,"loss of peptide binding, BHC80 PHD, HaloTag assay",BHC80 PHD [3],Significant (by p-value) loss of peptide binding
same,"loss of peptide binding, RAG2 PHD, HaloTag assay",RAG2 PHD [4],Significant (by p-value) loss of peptide binding
same,inhibition of JARID1A PHD3 in affinity pull down,JARID1A PHD3 [10],inhibited JARID1A PHD3
same,loss of polarization (loss of peptide binding),GST-JARID1A PHD3,did not cause a significant loss in polarization
same,EC50,JARID1A PHD3 [6],10 µM
same,"susceptibility to zinc ejection, AIRE PHD1",AIRE PHD1 [11],similarly susceptible
same,"susceptibility to zinc ejection, BHC80 PHD",BHC80 PHD [12],similarly susceptible
same,zinc release from JMJD2A double tudor domain,[13],No zinc release was observed
CCCCc1oc2ccc(NS(C)(=O)=O)cc2c1C(=O)c1ccc(OCCCN(CCCC)CCCC)cc1 [dronedarone],effect on JARID1A PHD3 binding to H3K4me3 peptide in HaloTag assay,JARID1A PHD3 [1],inhibited JARID1A PHD3
O=C(O)/C=C\C(=O)O [maleate],effect on JARID1A PHD3 binding to H3K4me3 peptide in HaloTag assay,JARID1A PHD3 [1],not maleate
c1ccc2c(c1)Nc1ccccc1S2 [phenothiazine],effect on JARID1A PHD3 binding to H3K4me3 peptide in HaloTag assay,JARID1A PHD3 [1],significantly reduced signal
same,loss of polarization (loss of peptide binding),GST-JARID1A PHD3,did not cause a significant loss in polarization
"[H]/N=C(/NCCCCC)N/N=C/c1c[nH]c2ccc(OC)cc12 [tegaserod, Tegaserod maleate]",effect on JARID1A PHD3 binding to H3K4me3 peptide in HaloTag assay,JARID1A PHD3 [1],significantly reduced signal
same,"loss of peptide binding, AIRE PHD1, HaloTag assay",AIRE PHD1 [2],Modest reductions in binding
same,"loss of peptide binding, BHC80 PHD, HaloTag assay",BHC80 PHD [3],Modest reductions in binding
same,"loss of peptide binding, RAG2 PHD, HaloTag assay",RAG2 PHD [4],Modest reductions in binding
same,"loss of peptide binding, JMJD2A DTD, HaloTag assay",JMJD2A DTD [5],Modest reductions in binding
same,inhibition of JARID1A PHD3 in affinity pull down,JARID1A PHD3 [10],inhibited JARID1A PHD3
same,IC50,GST-JARID1A PHD3,74 ± 16 µM
same,IC50,JMJD2A DTD [14],95 ± 9.8 µM
same,"IC50 towards RAG2 PHD, fluorescence polarization assay",RAG2 PHD [15],exceeded the solubility limits
same,"IC50 towards AIRE PHD1, fluorescence polarization assay",AIRE PHD1 [16],exceeded the solubility limits
same,"IC50 towards BHC80 PHD, fluorescence polarization assay",BHC80 PHD [17],exceeded the solubility limits
same,zinc release from JARID1A PHD3 (PAR assay),JARID1A PHD3 [6],not causing zinc release
same,shift of EC50 / dose ratio with increasing fixed inhibitor,[7],increase in EC50 values
same,shift of EC50 / dose ratio with increasing fixed inhibitor,[8],dose ratios were less pronounced than for WT JARID1A PHD3
same,shift of EC50 / dose ratio with increasing fixed inhibitor,[9],dose ratios that remained near one
H3K4me3 peptide: histone H3 peptide trimethylated at lysine 4; unlabeled competitor or fluorescein-labeled H3(1–14) probe,IC50,"JARID1A PHD3 [10]; read-out: experimental IC50, peptide competition in affinity pull down",13.6 ± 4.5 µM
same,defect in affinity relative to wild-type,JARID1A PHD3 D1629A,greater than 10 fold
same,defect in affinity relative to wild-type,JARID1A PHD3 D1629N,greater than 10 fold
unmethylated H3 peptide: histone H3 peptide unmodified at lysine 4 (ARTKQTARKSTEW; E(PEG-biotin) at position 12),inhibition of JARID1A PHD3 by peptide competition in HaloTag assay,JARID1A PHD3 [1]; 25 μM peptide,did not significantly inhibit
